In general, pIC50 refers to the IC50 on a negative log10 scale, so that one unit is a factor of ten.

pIC50: −log10 of the molar value. Activity calls are given as the source filed them. The rule behind the calls is not given here.

The subject of data set [1] is Plasmodium falciparum. Description: Antiplasmodial activity against chloroquine-resistant Plasmodium falciparum W2 infected in red blood cells up to 19 uM after 72 hrs by parasitic LDH assay. The format is functional, organism-based. The procedure, abridged:
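In vitro P. falciparum growth inhibition (D6 CQ-sensitive clone; W2 CQ-resistant clone). IC50 is the concentration giving 50% growth inhibition. Values are the average of two independent experiments ± SD. Highest concentration tested 19 μM.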

Data set [2] has as its system Vero. Description: Cytotoxicity against african green monkey Vero cells after 48 hrs by neutral red assay. The format is cell-based. The following applies: chlorocebus sabaeus. The procedure, abridged: (§1)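 Mammalian cell cytotoxicity was measured as IC50 in Vero (monkey kidney fibroblasts), LLC-PK11 (pig kidney epithelial) and HepG2 (human hepatoma) cells. The highest concentration tested was 60 μM. Values are the mean of two independent experiments ± SD.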

The nature of data set [3]: Selectivity index, ratio of IC50 for african green monkey Vero cells to IC50 for chloroquine-sensitive Plasmodium falciparum D6. In kind it is toxicity, cell-based. The following applies: read-out: Ratio IC50. The procedure, abridged:
(§2)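 SI is the IC50 for cytotoxicity to Vero cells (monkey kidney fibroblasts) divided by the antimalarial IC50 against the named P. falciparum clone. Cytotoxicity was tested up to 60 μM.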

The subject of a further data set is HepG2. In words: Cytotoxicity against human HepG2 cells up to 60 uM after 48 hrs by neutral red assay. The format is cell-based. The following applies: hepg2, 48 h. The procedure, abridged:
as §1

Data set [4] relates to Vero. In words: Cytotoxicity against african green monkey Vero cells up to 60 uM after 48 hrs by neutral red assay. In kind it is cell-based. The following applies: chlorocebus sabaeus. The procedure, abridged:
as §1

For data set [5], the system named is Mus musculus. In words: Toxicity in mouse infected with Plasmodium berghei assessed as host survival at 100 mg/kg, po administered QD for 3 days measured on day 28. The note with it: in vivo, 72 h. On the set-up: dose 100 mg/kg, route oral. The format is organism-based.
Data set [6] is described as follows: Cytotoxicity against pig LLC-PK11 cells up to 60 uM after 48 hrs by neutral red assay. In kind it is cell-based, Sus scrofa. The following applies: llc-pk11, 48 h. The procedure, abridged: as §1
In data set [7] the test system is Plasmodium berghei. In words: Antimalarial activity against Plasmodium berghei infected in mouse assessed as suppression in parasitemia at 100 mg/kg, po administered QD for 3 days measured on day 7 relative to control. The format is functional. The procedure, abridged:
(§3)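 P. berghei-infected mice, 5 per group, dosed by oral gavage once daily on days 0, 1 and 2 postinfection, with a vehicle control arm. Mice were followed to day 28 postinfection for apparent toxicity, parasitemia and survival. Parasitemia suppression is expressed against mean vehicle-control parasitemia set as 100%, and cure is the number cured per 5 mice.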

The test system of data set [8] is Plasmodium berghei. In words: Antimalarial activity Plasmodium berghei infected in mouse assessed as mean survival time at 100 mg/kg, po administered QD for 3 days (reference value: 15.2 days). The format is functional.
Data set [9] relates to Plasmodium berghei. Description: Antimalarial activity against Plasmodium berghei infected in mouse assessed as suppression in parasitemia at 100 mg/kg, po administered QD for 3 days measured on day 5 relative to control. In kind it is functional. The procedure, abridged:
as §3

The subject of data set [10] is Plasmodium berghei. Description: Antimalarial activity Plasmodium berghei infected in mouse assessed as cure from infection at 100 mg/kg, po administered QD for 3 days measured on day 28. The format is functional, organism-based. On the set-up: dose 100 mg/kg. The procedure, abridged: as §3
Data set [11] relates to Plasmodium falciparum. Description: Ratio of artemesin IC50 to compound IC50 for chloroquine-sensitive Plasmodium falciparum D6. In kind it is functional.
Data set [12] has as its system Plasmodium berghei. Description: Antimalarial activity Plasmodium berghei infected in mouse assessed as mean survival time at 3.3 mg/kg, po administered QD for 3 days (reference value: 15.2 days). The format is functional.
For data set [13], the system named is Plasmodium berghei. In words: Antimalarial activity against Plasmodium berghei infected in mouse assessed as suppression in parasitemia at 3.3 mg/kg, po administered QD for 3 days measured on day 5 relative to control. The format is functional. The procedure, abridged: as §3
Data set [14] is described as follows: Selectivity index, ratio of IC50 for african green monkey Vero cells to IC50 for chloroquine-resistant Plasmodium falciparum W2. The format is toxicity, cell-based. The note with it: read-out: Ratio IC50. The procedure, abridged: as §2
The test system of data set [15] is Plasmodium berghei. In words: Antimalarial activity Plasmodium berghei infected in mouse assessed as cure from infection at 10 mg/kg, po administered QD for 3 days measured on day 28. On the set-up: dose 10 mg/kg. In kind it is functional, organism-based. The procedure, abridged: as §3
In data set [16] the test system is Mus musculus. In words: Toxicity in mouse infected with Plasmodium berghei assessed as host survival at 30 mg/kg, po administered QD for 3 days measured on day 28. The format is organism-based. Further details: dose 30 mg/kg, route oral. The note with it: in vivo, 72 h.
Data set [17] deals with Plasmodium berghei. In words: Antimalarial activity Plasmodium berghei infected in mouse assessed as mean survival time at 30 mg/kg, po administered QD for 3 days (reference value: 15.2 days). The format is functional.
Data set [18] relates to Plasmodium berghei. In words: Antimalarial activity against Plasmodium berghei infected in mouse assessed as suppression in parasitemia at 10 mg/kg, po administered QD for 3 days measured on day 5 relative to control. The format is functional. The procedure, abridged:
as §3

Data set [19] deals with Plasmodium berghei. Description: Antimalarial activity Plasmodium berghei infected in mouse assessed as cure from infection at 30 mg/kg, po administered QD for 3 days measured on day 28. In kind it is functional. The procedure, abridged:
as §3

Data set [20] deals with Plasmodium falciparum. Description: Ratio of chloroquine IC50 to compound IC50 for chloroquine-sensitive Plasmodium falciparum D6. The format is functional.
In data set [21] the test system is Plasmodium berghei. In words: Antimalarial activity Plasmodium berghei infected in mouse assessed as mean survival time at 10 mg/kg, po administered QD for 3 days (reference value: 15.2 days). The format is functional.
Data set [22] relates to Plasmodium berghei. Description: Antimalarial activity against Plasmodium berghei infected in mouse assessed as suppression in parasitemia at 3.3 mg/kg, po administered QD for 3 days measured on day 7 relative to control. In kind it is functional. The procedure, abridged: as §3
Data set [23] concerns Plasmodium falciparum. In words: Antiplasmodial activity against chloroquine-resistant Plasmodium falciparum W2 infected in red blood cells after 72 hrs by parasitic LDH assay. The format is functional, organism-based. The note with it: W2, 72 h.
The subject of data set [24] is Plasmodium berghei. In words: Antimalarial activity Plasmodium berghei infected in mouse assessed as cure from infection at 3.3 mg/kg, po administered QD for 3 days measured on day 28. In kind it is functional, organism-based. Further details: dose 3.3 mg/kg. The procedure, abridged:
as §3

In data set [25] the test system is Plasmodium falciparum. Description: Ratio of chloroquine IC50 to compound IC50 for chloroquine-resistant Plasmodium falciparum W2. The format is functional.
Data set [26] has as its system Plasmodium berghei. In words: Antimalarial activity against Plasmodium berghei infected in mouse assessed as suppression in parasitemia at 30 mg/kg, po administered QD for 3 days measured on day 7 relative to control. The format is functional. The procedure, abridged:
as §3

Data set [27] deals with Mus musculus. In words: Toxicity in mouse infected with Plasmodium berghei assessed as host survival at 3.3 mg/kg, po administered QD for 3 days measured on day 28. The note with it: in vivo, 72 h. In kind it is organism-based. Further details: dose 3.3 mg/kg, route oral.
Data set [28] relates to Plasmodium berghei. In words: Antimalarial activity against Plasmodium berghei infected in mouse assessed as suppression in parasitemia at 30 mg/kg, po administered QD for 3 days measured on day 5 relative to control. In kind it is functional. The procedure, abridged: as §3
Data set [29] relates to Plasmodium falciparum. In words: Antiplasmodial activity against chloroquine-sensitive Plasmodium falciparum D6 infected in red blood cells after 72 hrs by parasitic LDH assay. The following applies: D6, 72 h. The format is functional, organism-based.
The test system of data set [30] is Plasmodium berghei. In words: Antimalarial activity against Plasmodium berghei infected in mouse assessed as suppression in parasitemia at 10 mg/kg, po administered QD for 3 days measured on day 7 relative to control. The format is functional. The procedure, abridged: as §3
Data set [31] concerns Mus musculus. Description: Toxicity in mouse infected with Plasmodium berghei assessed as host survival at 10 mg/kg, po administered QD for 3 days measured on day 28. In kind it is organism-based. Further details: dose 10 mg/kg, route oral. The note with it: in vivo, 72 h.

As for `CCc1nc(N)nc(N)c1-c1ccc(Cl)cc1` [PYRIMETHAMINE], the result with Plasmodium falciparum [1] was inactive. In the data set on Vero [2], the pIC50 was 4.74. Moreover, in data set [3], the selectivity ratio was 1820.

Consider `CCN(CC)CCCC(C)Nc1ccnc2cc(Cl)ccc12` (stereo unspecified) [CHLOROQUINE], for which the Activity entry in the data set on HepG2 is “Non-toxic”; with Vero [4], “Non-toxic”; with Mus musculus [5], “Non-toxic”; in [6], “Non-toxic”; with Plasmodium berghei [7], 100%; in the data set on Plasmodium berghei [9], 100%. The MST with Plasmodium berghei [8] amounted to 28 days. The result in the data set on Plasmodium berghei [10] was inactive.

In the case of `Cc1cc(NCCNc2ccnc3cc(Cl)ccc23)nc(N2CCN(C)CC2)n1`, the “Ratio IC50” value with Plasmodium falciparum [11] was 2; in the data set on Plasmodium falciparum [20], 6; in the data set on Plasmodium falciparum [25], 6. Besides, the MST in the data set on Plasmodium berghei [12] stood at 19.2 days; in the data set with Plasmodium berghei [17], 28 days; in the data set with Plasmodium berghei [21] it was 21.4 days. Moreover, the Activity was 23.5% in the data set with Plasmodium berghei [13]; “Non-toxic” in the data set with HepG2; “Non-toxic” in the data set with Mus musculus [16]; 97% with Plasmodium berghei [18]; 80% in the data set on Plasmodium berghei [19]; “Non-toxic” in the data set on Vero [4]. Besides, the Activity result is recorded as “Non-toxic” in data set [6]; 35.2% with Plasmodium berghei [22]; 100% with Plasmodium berghei [26]; “Toxic” with Mus musculus [27]; 100% in the data set on Plasmodium berghei [28]; 2% in the data set with Plasmodium berghei [30]. For the same molecule, in the data set with Mus musculus [31], the Activity entry is listed as “Toxic”. Besides, the selectivity ratio in [14] is > 2000; in data set [3], > 12000. In addition, the result with Plasmodium berghei [15] and in the data set with Plasmodium berghei [24] was inactive. Also, the pIC50 in the data set on Plasmodium falciparum [23] was 7.52; with Plasmodium falciparum [29] it was 8.30.

Take `CCN1CCN(c2nc(C)cc(NCCCNc3ccnc4cc(Cl)ccc34)n2)CC1`: the entries for the “Ratio IC50” value in the data set with Plasmodium falciparum [11], with Plasmodium falciparum [20] and with Plasmodium falciparum [25] were 2, 6 and 6, respectively. The MST in the data set with Plasmodium berghei [12] was found to be 20.2 days; in the data set on Plasmodium berghei [17] it was 27.2 days; in the data set with Plasmodium berghei [21] it was 15.2 days. Moreover, the Activity with Plasmodium berghei [13] is 20.1%; with HepG2, “Non-toxic”; with Mus musculus [16] it was “Non-toxic”; in the data set with Plasmodium berghei [18] it was 73.9%; in the data set on Plasmodium berghei [19] it was 20%; with Vero [4] it was “Non-toxic”. Moreover, the Activity entry was “Non-toxic” in [6]; 19.1% with Plasmodium berghei [22]; 100% in the data set on Plasmodium berghei [26]; “Toxic” in the data set with Mus musculus [27]; 100% in the data set on Plasmodium berghei [28]; 27.1% in the data set with Plasmodium berghei [30]. Further, in the data set with Mus musculus [31], the Activity entry was “Toxic”. For the same molecule, the selectivity ratio is > 1000 in data set [14] and > 10000 in [3]. The result in the data set with Plasmodium berghei [15] and with Plasmodium berghei [24] was inactive. Further, the results for the pIC50 in the data set on Plasmodium falciparum [23] and with Plasmodium falciparum [29] were 7.22 and 8.22, respectively.

Values taken from ChEMBL document CHEMBL2086283, “Novel 4-aminoquinoline-pyrimidine based hybrids with improved in vitro and in vivo antimalarial activity” (ACS Med Chem Lett, 2012).
